Experimental data reported in ChEMBL document CHEMBL1152476, “Synthesis and in vitro cytotoxicity of 9-anilinoacridines bearing N-mustard residue on both anilino and acridine rings” (Eur J Med Chem, 2009).

Assays:
CCRF-CEM [1] = assay: Cytotoxicity against human CCRF-CEM cells after 72 hrs by XTT-tetrazolium assay; format: functional, cell-based
Method in brief: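 CCRF-CEM human T-cell acute lymphocytic leukemia cells exposed for 72 h to six or seven concentrations per compound. Phenazine methosulfate–XTT was then added for 6 h at 37 °C, and absorbance was read at 450 and 630 nm. IC50 was derived from the dose–effect relationship by median–effect plot analysis.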

CCRF-CEM [2] = assay: Ratio of AHMA IC50 to compound IC50 against human CCRF-CEM cells; format: functional
Method in brief: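 Ratio of AHMA IC50 to test compound IC50, both from the same 72 h CCRF-CEM XTT assay. Six or seven concentrations per drug were tested, and each IC50 came from a median–effect analysis of the dose–effect relationship.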

CCRF-CEM [3] = assay: Antitumor activity in human CCRF-CEM cells xenografted mouse at 2 mg/kg, iv qd for 3 days; format: functional, organism-based; design: dose 2 mg/kg
Method in brief: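 Mice received intravenous injection at 2 mg/kg, once daily ×3 (QD×3), in a DMSO/Tween 80/normal saline vehicle.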

[4] = Solubility in dimethyl sulfoxide; format: physicochemical
[5] = Solubility in Tween 80; format: physicochemical
[6] = Solubility in normal saline; format: physicochemical; conditions: buffer

SMILES	IC50 (CCRF-CEM [1]) [nM]	Ratio IC50 (CCRF-CEM [2])	Activity (CCRF-CEM [3])	solubility [4]	solubility [5]	solubility [6]
ClCCN(CCCl)CCCCOc1cccc(Nc2c3ccccc3nc3ccccc23)c1	392	30	Toxic	Insoluble	Insoluble	Insoluble
ClCCN(CCCl)CCCCOc1cccc(Nc2c3ccccc3nc3c(OCCN(CCCl)CCCl)cccc23)c1	6	30	Toxic	Insoluble	Insoluble	Insoluble
COc1cc(N)cc(Nc2c3ccccc3nc3c(OCCCCN(CCCl)CCCl)cccc23)c1		30	Toxic	Insoluble	Insoluble	Insoluble
ClCCN(CCCl)CCOc1ccc(Nc2c3ccccc3nc3c(OCCN(CCCl)CCCl)cccc23)cc1	14.2	30	Toxic	Insoluble	Insoluble	Insoluble
ClCCN(CCCl)CCCCOc1cccc2c(Nc3ccc(OCCN(CCCl)CCCl)cc3)c3ccccc3nc12	1.3	30	Toxic	Insoluble	Insoluble	Insoluble
COc1cc(N)cc(Nc2c3ccccc3nc3c(OCCN(CCCl)CCCl)cccc23)c1	6.7	30	Toxic	Insoluble	Insoluble	Insoluble
ClCCN(CCCl)CCCCOc1ccc(Nc2c3ccccc3nc3c(OCCN(CCCl)CCCl)cccc23)cc1	21	30	Toxic	Insoluble	Insoluble	Insoluble
ClCCN(CCCl)CCCCOc1ccc(Nc2c3ccccc3nc3ccccc23)cc1	56	30	Toxic	Insoluble	Insoluble	Insoluble
CC(=O)O[C@H]1C(=O)[C@@]2(C)[C@H]([C@H](OC(=O)c3ccccc3)[C@]3(O)C[C@H](OC(=O)[C@H](O)[C@@H](NC(=O)c4ccccc4)c4ccccc4)C(C)=C1C3(C)C)[C@]1(OC(C)=O)CO[C@@H]1C[C@@H]2O			Toxic			
ClCCN(CCCl)CCOc1ccc(Nc2c3ccccc3nc3ccccc23)cc1		30	Toxic	Insoluble	Insoluble	Insoluble
ClCCN(CCCl)CCOc1cccc(Nc2c3ccccc3nc3c(OCCN(CCCl)CCCl)cccc23)c1	17	30	Toxic	Insoluble	Insoluble	Insoluble
ClCCN(CCCl)CCOc1cccc(Nc2c3ccccc3nc3ccccc23)c1	86	30	Toxic	Insoluble	Insoluble	Insoluble
